High-throughput results (PubChem BioAssay)
Only a selection was taken, and hits are over-represented in it overall.
CHOP inh – blocks CHOP induction under ER stress. CHO-K1 CHOP-promoter luciferase, tunicamycin-induced, 15-18 h. inhibition, % at 10 µM. 220,000 compounds, 3.8% hits;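 active = compounds that reduced the stress-induced luciferase reporter signal by more than about 70% of percent inhibition, limit read from the data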;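 note: 0% = tunicamycin plus vehicle and 100% = wells without tunicamycin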
TLR4-MyD88 BLA – TLR4-MyD88 interaction inhibition in cells; HeLa CL3-4 TLR4/MyD88 BLA complementation, FRET ratio; inhibition, % at 8.4 µM; 200,000 compounds, 0.18% hits; in the data active = inhibition above about 25%;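 note: 0% = vehicle and 100% = reference inhibitor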
XBP1 UPR activ – activators of adaptive arm of unfolded protein response (XBP1); CHO-XBP1 luciferase reporter, IRE1-XBP1 UPR activation, luminescence; percent of tunicamycin response, DMSO as zero; activation, % at 20 µM; 330,000 compounds, 0.33% hits;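 active = versus positive control, 20 µM dose yields 30% or more activation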;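 note: 100% = tunicamycin at 10 µg/mL and 0% = DMSO only wells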
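Test system: CHO-XBP1 luciferase reporter cells | Buffer or medium: Serum-containing F12 medium, 10% FBS | Schedule: 6 h compound exposure at 37 °C, 5% CO2 | Detection: Steady-Glo luciferase glow luminescence, 10 min after reagent addition | Read-out basis: Activation, % of tunicamycin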
TLR9-MyD88 block – blocks human TLR9 binding to MyD88; 340,000 compounds, 0.21% hits; CHO BLA complementation TLR9-MyD88, CCF4 FRET ratio; inhibition, % at 4.98 µM; Q9NR96+Q99836;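 active = inhibition above the mean over all tested compounds plus 3 SD, cut at about 21% in these data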;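 note: 0% = DMSO only wells and 100% = clavulanate BLA inhibitor control wells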
NOD2 RIPK2 PPI – NOD2-RIPK2 protein interaction inhibition | O43353 | CHO BLA complementation NOD2-RIPK2, CCF4 ratio | inhibition, % at 4.98 µM | 360,000 compounds, 0.38% hits; in the data active = inhibition above about 21%;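 note: 0% = vehicle only and 100% = reference blocker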
Target sequence (O43353 whole entry, looked up): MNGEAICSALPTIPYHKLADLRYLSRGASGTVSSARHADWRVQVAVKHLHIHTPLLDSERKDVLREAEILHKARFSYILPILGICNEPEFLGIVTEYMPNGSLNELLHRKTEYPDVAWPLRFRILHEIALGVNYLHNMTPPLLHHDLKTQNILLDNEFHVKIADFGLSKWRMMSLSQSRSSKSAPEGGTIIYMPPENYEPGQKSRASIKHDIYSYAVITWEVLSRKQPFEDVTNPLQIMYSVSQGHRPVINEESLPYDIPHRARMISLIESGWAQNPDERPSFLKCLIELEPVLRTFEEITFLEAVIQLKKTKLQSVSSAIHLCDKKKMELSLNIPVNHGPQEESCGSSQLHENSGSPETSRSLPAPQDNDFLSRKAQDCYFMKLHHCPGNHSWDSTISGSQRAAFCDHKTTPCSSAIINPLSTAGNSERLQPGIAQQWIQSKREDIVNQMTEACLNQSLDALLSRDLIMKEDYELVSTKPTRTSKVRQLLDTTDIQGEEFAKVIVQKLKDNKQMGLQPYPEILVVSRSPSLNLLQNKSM
UPR CHOP act – activators of apoptotic arm of unfolded protein response (CHOP); CHO-CHOP luciferase reporter, UPR activation, luminescence; percent of tunicamycin response over DMSO baseline; activation, % at 10 µM; 330,000 compounds, 0.34% hits; AID 449763;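 active = at 10 µM dose, activation of 40% or more, normalized to positive control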;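 note: 100% = tunicamycin at 10 µg/mL and 0% = DMSO alone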
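Test system: CHO CHOP reporter cells. Input: 500 CHO-CHOP cells per well. Medium: F12 with 10% FBS. Technique: luciferase luminescence. Measure: percent activation relative to tunicamycin control. Dosing: 10 µM compound, 0.5% DMSO. Timing: 16-18 h cell attachment, then 6 h compound exposure, 37 °C.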
* marks the source's active call; other numbers are inactive results; nt = no result given.

SMILES | CHOP inh | TLR4-MyD88 BLA | XBP1 UPR activ | TLR9-MyD88 block | NOD2 RIPK2 PPI | UPR CHOP act
Cc1ccccc1Cn1c(=O)n(CCC(=O)NCc2ccc3c(c2)OCO3)c(=O)c2ccccc21 | 87.5* | 6.4 | -2.4 | -3.5 | 6.7 | 0.9
COc1cccc(/C=N/n2c(N)c(S(=O)(=O)c3cccs3)c3nc4ccccc4nc32)c1 | -42.3 | -7.2 | -0.8 | -5.0 | -2.4 | -3.1
CCOC(=O)C1=C(Nc2ccc(OC)cc2)C(N)=NC1=N | nt | nt | nt | 8.2 | 0.1 | nt
Cc1ccc2[nH]c3c(N4CCc5ccccc5C4)ncnc3c2c1 | 74.0* | 3.7 | 6.5 | -4.4 | -4.0 | 9.6
c1ccc2c(c1)oc1c(N3CCOCC3)ncnc12 | 9.5 | -3.5 | 2.3 | -4.5 | -6.7 | 3.2
CCc1noc(C)c1C(=O)Nc1ccc(S(=O)(=O)N2CCC(C)CC2)cc1 | nt | nt | -5.5 | -10.4 | 3.2 | 0.0
Cc1ccc(C)c(Cn2c(=O)n(CCC(=O)NCc3ccco3)c(=O)c3ccccc32)c1 | 83.0* | -0.7 | -4.3 | -3.2 | -0.7 | -4.2
C=Cc1ccc(Cn2nc(-c3ccccc3)ccc2=O)cc1 | nt | nt | -1.5 | -0.9 | 4.4 | 0.3
COc1ccc(N(C(=O)CCl)C(C(=O)NCCc2ccccc2)c2cccs2)cc1 (stereo not drawn) | 93.0* | 10.4 | nt | 2.6 | 6.5 | nt
COc1ccc(N2CC(O)=C(c3nc(-c4ccc(Br)cc4)cs3)C2=N)cc1 | 10.1 | 6.0 | 58.0* | -3.2 | -2.9 | 14.7
CCCN(CC(=O)Nc1ccccc1OC)C(=O)c1cccc(S(=O)(=O)Nc2ccc(OC)cc2)c1 | nt | nt | 3.2 | -4.3 | -18.1 | -1.4
Cc1cc(C(=O)Nc2ccncc2)c2ccccc2n1 | nt | nt | -2.9 | -0.5 | -3.7 | 0.3
Cc1cc2c(cc1C)CSC(c1ccc(O)cc1)SC2 | 89.9* | 5.2 | -1.2 | 9.7 | -1.6 | -1.3
O=S1(=O)N=C(Nc2ccc(N3CCOCC3)cc2)c2ccccc21 | 2.5 | 11.9 | 0.7 | -9.2 | -3.0 | 3.4
COc1ccc(NC(=O)NC23CC4(C)CC(C)(CC(C)(C4)C2)C3)cc1 | 70.3* | 1.0 | 2.6 | -1.5 | -3.6 | -1.0
CCOC(=O)c1c(C)[nH]c(C(=O)C(C)OC(=O)c2cccc(OCc3c(C)noc3C)c2)c1C (stereo not drawn) | 80.2* | 2.3 | -0.8 | -6.5 | -12.4 | 2.1
O=C(N/C(=C/c1ccccc1)C(=O)N1CCCCC1)c1ccccc1 | nt | nt | -2.7 | 3.9 | -9.4 | 0.6
O=C(NC(c1ccc(Cl)cc1)c1c(O)ccc2ccccc12)c1ccccc1 (stereo not drawn) | 84.9* | 3.4 | nt | -12.0 | -5.1 | nt
COC(=O)C(NS(=O)(=O)c1ccc(C)cc1)c1ccccc1 (stereo not drawn) | 2.9 | -3.3 | -0.6 | 8.2 | -3.6 | -0.6
CCCn1c(=O)c(C(=O)NNS(=O)(=O)c2ccc(C)cc2)c(O)c2ccccc21 | 90.3* | 2.7 | -0.6 | -7.1 | 0.0 | 0.0
CCOC(=O)c1oc2cc(C)cc(C)c2c1C | 28.2 | nt | 2.9 | -1.6 | 3.8 | 0.8
COc1ccc(CCNc2ncnc3sccc23)cc1OC | 70.3* | -6.8 | -1.8 | -7.5 | 4.9 | 3.0
CCCCn1c(C)cc(C)c(S(=O)(=O)c2ccccc2C)c1=O | 94.4* | -8.8 | -2.0 | 10.8 | 7.1 | 0.3
CCC(=O)N1CCN(c2ccc(Cl)cc2NC(=O)Cc2ccc(Cl)cc2)CC1 | 80.5* | 5.8 | -1.3 | 4.2 | 8.6 | -2.2
Nc1ccc2oc(-c3cccc4ccccc34)nc2c1 | 81.3* | 11.1 | -7.5 | 6.7 | -0.9 | -6.1
O=C(O)c1ccc(N/N=C/c2ccc3c(c2)OCO3)cc1 | 93.5* | 0.2 | -10.1 | nt | -3.1 | -9.2
COc1cc(/C=C2/SC(=S)N(CC(=O)O)C2=O)ccc1OCC(=O)Nc1ccc(C)c(C)c1 | nt | nt | -4.2 | -4.2 | -2.8 | 1.0
Cc1cc(C)c2c(CC(=O)Nc3nccs3)coc2c1 | 82.3* | 0.9 | 4.3 | 3.9 | 0.9 | -1.6
CC(C)c1cccc(C(C)C)c1NC(=O)c1ccc(OCC(=O)NCc2ccccc2)cc1 | 94.3* | -3.8 | 1.8 | nt | nt | 0.2
